# Reference: ChEMBL document CHEMBL4732268, “Discovery of a Potent and Selective Covalent p300/CBP Inhibitor” (ACS Med Chem Lett, 2021)
# Legend:
# [1] = Inhibition of human p300-BHC domain (residues 1036-1822)/CBP-BHC domain (residues 1072-1859) expressed in Bac-to-Bac Baculovirus expression system assessed as inhibition of lysine residues acetylation in Histone H4 synthetic substrate preincubated for 30 mins followed by addition of substrate and acetyl coenzyme A and measured after 1 hr by TR-FRET assay
# [2] = Inhibition of human p300/CBP in human PC-3 cells assessed as decrease in H3K27 acetylation measured after 48 hrs by Fluorescence based plate reader assay; format: cell-based; settings: PC-3, 48 h
# [3] = Inhibition of human p300/CBP in human PC-3 cells assessed as decrease in H3K27 acetylation incubated for 24 hrs followed by compound washout and measured after 2 hr by Fluorescence based plate reader assay; format: cell-based
# Method in brief: (§1)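 Washout assay. PC-3 cells were incubated with compound for 24 h, washed, and given fresh compound-free medium. Incubation then continued, and H3K27 acetylation was measured at set times from 1 to 48 h after washout. Inhibition is reported as EC50.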
# [4] = species: Homo sapiens; assay: Ratio of EC50 for human p300/CBP in human PC-3 cells incubated for 24 hrs and measured 4 hr post washout to EC50 for human p300/CBP in human PC-3 cells measured after 24 hrs; format: cell-based
# [5] = species: Homo sapiens; assay: Ratio of EC50 for human p300/CBP in human PC-3 cells incubated for 24 hrs and measured 24 hr post washout to EC50 for human p300/CBP in human PC-3 cells measured after 24 hrs; format: cell-based
# [6] = species: Homo sapiens; assay: Ratio of EC50 for human p300/CBP in human PC-3 cells incubated for 24 hrs and measured 48 hr post washout to EC50 for human p300/CBP in human PC-3 cells measured after 24 hrs; format: cell-based
# [7] = Inhibition of human p300/CBP in human PC-3 cells assessed as decrease in H3K27 acetylation incubated for 24 hrs followed by compound washout and measured after 24 hr by Fluorescence based plate reader assay; format: cell-based; settings: PC-3, 24 h; method in brief: as §1
# [8] = Inhibition of human p300/CBP in human PC-3 cells assessed as decrease in H3K27 acetylation incubated for 24 hrs followed by compound washout and measured after 4 hr by Fluorescence based plate reader assay; format: cell-based; method in brief: as §1
# [9] = species: Homo sapiens; assay: Ratio of EC50 for human p300/CBP in human PC-3 cells measured after 48 hr to EC50 for human p300/CBP in human PC-3 cells measured after 24 hrs; format: cell-based
# [10] = Inhibition of human p300/CBP in human PC-3 cells assessed as decrease in H3K27 acetylation measured after 24 hrs by Fluorescence based plate reader assay; format: cell-based; settings: PC-3, 24 h
# [11] = Inhibition of human p300/CBP in human PC-3 cells assessed as decrease in H3K27 acetylation measured after 3 hrs by Fluorescence based plate reader assay; format: cell-based; settings: PC-3, 3 h
# Method in brief: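 PC-3 cells were treated with compound for 3 h, and the reduction in H3K27 acetylation was measured.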
# [12] = species: Homo sapiens; assay: Ratio of EC50 for human p300/CBP in human PC-3 cells incubated for 24 hrs and measured 8 hr post washout to EC50 for human p300/CBP in human PC-3 cells measured after 24 hrs; format: cell-based
# [13] = species: Homo sapiens; assay: Ratio of EC50 for human p300/CBP in human PC-3 cells incubated for 24 hrs and measured 1 hr post washout to EC50 for human p300/CBP in human PC-3 cells measured after 24 hrs; format: cell-based
# [14] = Inhibition of human p300/CBP in human PC-3 cells assessed as decrease in H3K27 acetylation incubated for 24 hrs followed by compound washout and measured after 8 hr by Fluorescence based plate reader assay; format: cell-based; method in brief: as §1
# [15] = tested on: LNCaP-Clone-FGC; assay: Antiproliferative activity against AR-positive human LNCaP-Clone-FGC cells assessed as inhibition of cell proliferation measured after 5 days by luminiscent plate reader method; format: functional, cell-based; settings: 120 h
# Method in brief: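 LNCaP-FGC cells (androgen receptor-positive) were treated with compound for 5 days, then proliferation was read in a cell-growth assay. EC50 was derived from N = 2.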
# [16] = Inhibition of human p300/CBP in human PC-3 cells assessed as decrease in H3K27 acetylation incubated for 24 hrs followed by compound washout and measured after 1 hr by Fluorescence based plate reader assay; format: cell-based; method in brief: as §1
# [17] = species: Homo sapiens; assay: Ratio of EC50 for human p300/CBP in human PC-3 cells incubated for 24 hrs and measured 2 hr post washout to EC50 for human p300/CBP in human PC-3 cells measured after 24 hrs; format: cell-based
# [18] = tested on: DU-145; assay: Antiproliferative activity against human DU-145 cells assessed as inhibition of cell proliferation measured after 5 days by luminiscent plate reader method; format: functional, cell-based; settings: DU-145, 120 h
# Method in brief: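 DU-145 cells (androgen receptor-negative) were treated with compound for 5 days, then proliferation was read in a cell-growth assay. EC50 was derived from the dose response.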
# [19] = Inhibition of human p300/CBP in human PC-3 cells assessed as decrease in H3K27 acetylation incubated for 24 hrs followed by compound washout and measured after 48 hr by Fluorescence based plate reader assay; format: cell-based; method in brief: as §1
smiles,measurement,setting,value
C=CC(=O)Nc1ccc(NC(=O)Nc2ccc3c(c2)CC[C@@]32OC(=O)N(CC(=O)N(Cc3ccc(F)cc3)[C@@H](C)C(F)(F)F)C2=O)cc1,IC50,[1],22100 nM
C=CS(=O)(=O)Nc1ccc(NC(=O)Nc2ccc3c(c2)CC[C@@]32OC(=O)N(CC(=O)N(Cc3ccc(F)cc3)[C@@H](C)C(F)(F)F)C2=O)cc1,IC50,[1],3020 nM
C=CC(=O)Nc1cccc(NC(=O)Nc2ccc3c(c2)CC[C@@]32OC(=O)N(CC(=O)N(Cc3ccc(F)cc3)[C@@H](C)C(F)(F)F)C2=O)c1,EC50,[2],21 nM
same,EC50,[3],17 nM
same,Ratio,[4],2.1
same,Ratio,[5],47.8
same,Ratio,[6],57.7
same,EC50,[7],544 nM
same,EC50,[8],24 nM
same,Ratio,[9],1.8
same,EC50,[10],11 nM
same,EC50,[11],37 nM
same,Ratio,[12],11.3
same,IC50,[1],166 nM
same,Ratio,[13],1.3
same,EC50,[14],129 nM
same,EC50,[15],87 nM
same,EC50,[16],15 nM
same,Ratio,[17],1.5
same,EC50,[18],1370 nM
same,EC50,[19],656 nM
C=CS(=O)(=O)Nc1cccc(NC(=O)Nc2ccc3c(c2)CC[C@@]32OC(=O)N(CC(=O)N(Cc3ccc(F)cc3)[C@@H](C)C(F)(F)F)C2=O)c1,EC50,[11],1230 nM
same,IC50,[1],604 nM
C=CC(=O)NCC(C)(C)CNC(=O)Nc1ccc2c(c1)CC[C@@]21OC(=O)N(CC(=O)N(Cc2ccc(F)cc2)[C@@H](C)C(F)(F)F)C1=O,EC50,[11],48 nM
same,IC50,[1],185 nM
same,EC50,[15],177 nM
CNC(=O)Nc1ccc2c(c1)CC[C@@]21OC(=O)N(CC(=O)N(Cc2ccc(F)cc2)[C@@H](C)C(F)(F)F)C1=O [A-485],EC50,[2],253 nM
same,EC50,[3],> 10000 nM
same,EC50,[7],> 10000 nM
same,EC50,[8],> 10000 nM
same,EC50,[10],227 nM
same,EC50,[11],103 nM
same,EC50,[14],> 10000 nM
same,EC50,[15],350 nM
same,EC50,[16],> 10000 nM
same,EC50,[19],> 10000 nM
C=CC(=O)N1CCCN(C(=O)Nc2ccc3c(c2)CC[C@@]32OC(=O)N(CC(=O)N(Cc3ccc(F)cc3)[C@@H](C)C(F)(F)F)C2=O)C1,IC50,[1],2000 nM
C=CS(=O)(=O)c1ccc(NC(=O)Nc2ccc3c(c2)CC[C@@]32OC(=O)N(CC(=O)N(Cc3ccc(F)cc3)[C@@H](C)C(F)(F)F)C2=O)cc1,IC50,[1],4270 nM
